Results as given in ChEMBL document CHEMBL1177816, “Epsilon substituted lysinol derivatives as HIV-1 protease inhibitors” (Bioorg Med Chem Lett, 2010).

Assays:
Protease = Protease (Human immunodeficiency virus 1, UniProt Q9YQ12); assay: Inhibition of HIV1 protease
[1] = test system: Human immunodeficiency virus 1; assay: Antiviral activity against HIV1 3B infected in human MT4 cells assessed as inhibition of viral spread after 3 days by p24 antigen ELISA in presence of 10% fetal bovine serum; type: functional
Method in brief: (§1)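 MT-4 cells kept in RPMI 1640 with 10% heat-inactivated FBS were infected en masse with HIV-1 IIIb at multiplicity 0.01 for 24 h, then washed and plated. Serial twofold inhibitor dilutions were added and cultures ran 3 more days. Spread was read by p24 core antigen ELISA. Line 2 used 10% FBS; line 3 used cells resuspended in 50% normal human serum, giving a serum-adjusted IC95.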

[2] = test system: Human immunodeficiency virus 1; assay: Antiviral activity against HIV1 3B infected in human MT4 cells assessed as inhibition of viral spread after 3 days by p24 antigen ELISA in presence of 50% normal human serum; type: functional; method in brief: as §1
[3] = AUC in Beagle dog at 4 mg/kg, po; type: ADME, organism-based, Canis lupus familiaris; parameters: dose 4 mg/kg, route oral; settings: plasma
Method in brief: (§2)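 Beagle dogs received 4 mg/kg orally in PEG 400. Plasma drug levels (nM) were measured over 24 h, including the 24 h trough, and oral half-life was calculated from the plasma concentration profile.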

[4] = Trough plasma concentration in Beagle dog at 4 mg/kg after 24 hrs; type: ADME, organism-based, Canis lupus familiaris; parameters: dose 4 mg/kg; method in brief: as §2
[5] = Half life in Beagle dog at 4 mg/kg, po; type: ADME, organism-based, Canis lupus familiaris; parameters: dose 4 mg/kg, route oral; settings: in vivo; method in brief: as §2

Protease, sequence (Q9YQ12 whole entry): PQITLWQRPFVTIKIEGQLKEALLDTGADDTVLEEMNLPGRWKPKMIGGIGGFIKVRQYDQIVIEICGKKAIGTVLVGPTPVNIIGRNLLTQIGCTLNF

| SMILES | IC50 (Protease) [nM] | AUC [3] [µM·h] | concentration at 24 h [4] [nM] | half-life [5] [h] | Inhibition of viral spread [1] [nM] | Virucidal [2] [nM] |
| --- | --- | --- | --- | --- | --- | --- |
| COC(=O)N[C@H](C(=O)N[C@@H](C)CCC[C@@H](CO)N(CCC(C)C)S(=O)(=O)c1ccc(N)cc1)C(c1ccccc1)c1ccccc1 |  | 0.32 | 2 |  | 6.6 | 120 |
| COC(=O)N[C@H](C(=O)N[C@H](C)CCC[C@@H](CO)N(CCC(C)C)S(=O)(=O)c1ccc(N)cc1)C(c1ccccc1)c1ccccc1 | 0.4 |  |  |  | 98 |  |
| CCC[C@@H](CCC[C@@H](CO)N(CCC(C)C)S(=O)(=O)c1ccc(N)cc1)NC(=O)[C@@H](NC(=O)OC)C(c1ccccc1)c1ccccc1 | 0.1 |  |  |  | 56 |  |
| COC(=O)N[C@H](C(=O)N[C@@H](CCC[C@@H](CO)N(CCC(C)C)S(=O)(=O)c1ccc(N)cc1)C(C)C)C(c1ccccc1)c1ccccc1 | 0.1 |  |  |  | 37 |  |
| COC(=O)N[C@H](C(=O)NCCCC[C@@H](CO)N(CC(C)C)S(=O)(=O)c1ccc(N)cc1)C(c1ccccc1)c1ccccc1 [PPL-100] | 0.5 |  |  |  |  |  |

Continued, in another order:

| IC50 (Protease) [nM] | AUC [3] [µM·h] | concentration at 24 h [4] [nM] | half-life [5] [h] | SMILES | Inhibition of viral spread [1] [nM] | Virucidal [2] [nM] |
| --- | --- | --- | --- | --- | --- | --- |
| 0.03 |  |  |  | COC(=O)N[C@H](C(=O)NCCCC[C@@H](CO)N(CCC(C)C)S(=O)(=O)c1ccc(N)cc1)C(c1ccccc1)c1ccccc1 | 12 | 130 |
| 0.016 | 1.05 | 5.1 | 6 | CC[C@@H](CCC[C@@H](CO)N(CCC(C)C)S(=O)(=O)c1ccc(N)cc1)NC(=O)[C@@H](NC(=O)OC)C(c1ccccc1)c1ccccc1 | 10 | 74 |
| 0.013 |  |  |  | COC(=O)N[C@H](C(=O)N[C@H](CO)CCC[C@@H](CO)N(CCC(C)C)S(=O)(=O)c1ccc(N)cc1)C(c1ccccc1)c1ccccc1 | 230 |  |
